Screening results (PubChem BioAssay)
SIAE primary: human SIAE inhibition, primary screen; 370,000 tested, 0.69% active; inhibition, % at 9.66 µM; SIAE FP-Rh probe binding, fluorescence polarization; AID 1053197; Q9HAT2;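 active means inhibition above a cutoff: mean of compounds within the control limits plus 3 SD of those, cut at about 17% in these data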
PRMT1 inh: blocks human protein arginine methyltransferase 1. recombinant PRMT1, activity-based probe fluorescence polarization. Q99873. AID 652257. inhibition, % at 2.79 µM. 370,000 tested, 1.3% active;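 active means inhibition above about 21% made by adding two undisclosed values, limit read from the data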
HTRA1 inhibitor: blocks human HTRA1 serine peptidase | Q92743 | recombinant HTRA1, FP-rhodamine activity-based probe, fluorescence polarization | inhibition, % at 5.96 µM | 340,000 tested, 0.5% active | AID 504803; in the data active means inhibition above about 36%
Target sequence (Q92743 whole entry, looked up): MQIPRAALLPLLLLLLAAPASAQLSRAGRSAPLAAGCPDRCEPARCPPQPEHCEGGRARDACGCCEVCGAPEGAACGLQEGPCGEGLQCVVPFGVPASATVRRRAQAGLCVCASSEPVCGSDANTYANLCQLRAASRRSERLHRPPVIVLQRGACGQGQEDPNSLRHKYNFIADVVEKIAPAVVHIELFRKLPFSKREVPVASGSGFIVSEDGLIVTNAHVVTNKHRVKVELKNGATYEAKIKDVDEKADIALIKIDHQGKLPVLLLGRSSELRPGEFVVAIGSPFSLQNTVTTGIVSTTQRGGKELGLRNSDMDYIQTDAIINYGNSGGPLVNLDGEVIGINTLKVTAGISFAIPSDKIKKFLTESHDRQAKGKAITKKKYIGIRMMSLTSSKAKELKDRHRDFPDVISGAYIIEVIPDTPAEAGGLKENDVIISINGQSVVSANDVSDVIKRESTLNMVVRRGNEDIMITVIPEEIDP
ABHD4 inh: ABHD4 (mouse) inhibition, primary FP screen. Q8VD66. purified mABHD4, FP-Rh probe fluorescence polarization. inhibition, % at 8.92 µM. 370,000 tested, 0.54% active. AID 720543;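 active means inhibition exceeding the mean over every tested compound plus 3 SD, cut at about 30% in these data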
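System: mouse ABHD4 enzyme, wild type / Medium: HEPES pH 7.0, NaCl, Pluronic buffer / Reagent: FP-Rh activity-based fluorescent probe / Control set: S159A mutant high control, sample median low control / Detection: fluorescence polarization with parallel and perpendicular emission, 525/598 nm / Schedule: 45 min + 60 min at 25 °C / Compound dosing: 8.92 µM, single dose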
rCAG RNA binder: molecules binding r(CAG) RNA repeats; AID 651821; r(CAG) RNA repeat, TO-PRO-1 dye displacement fluorescence; inhibition, % at 3 µM; 370,000 tested, 1.3% active;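 active means inhibition above the plate cutoff, the mean of all test compounds on that plate plus 3 SD, cut at about 35% in these data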;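 further: higher means more dye released from RNA so lower well fluorescence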
PRMT1 inh conf: confirmation of human PRMT1 inhibitors | recombinant His-PRMT1, activity-based probe fluorescence polarization | inhibition, % at 2.79 µM | 3,300 tested, 42% active | shares compounds with PRMT1 inh;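 active means mean inhibition across replicates above the hit cutoff derived for the earlier primary screen, cut at about 22% in these data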
Numbers stand for hits. Only some compounds are listed: those with a hit (about 3.3% of all), similar ones and a draw of the others.

O=S1(=O)c2ccc(N3CC[C@@H](O)C3)cc2OCCCN1C1CC1 was read as SIAE primary inactive, PRMT1 inh inactive, ABHD4 inh inactive and rCAG RNA binder inactive.
Cc1cc(Cl)ccc1Oc1ccc(C(N)=O)cc1[N+](=O)[O-] was read as SIAE primary inactive, PRMT1 inh inactive, HTRA1 inhibitor inactive, ABHD4 inh inactive and rCAG RNA binder inactive.
`COc1cccc(NC(=O)C2CC(=O)n3cnnc3S2)c1` (stereo not drawn) gave SIAE primary inactive, PRMT1 inh 78.8, HTRA1 inhibitor inactive, ABHD4 inh inactive, rCAG RNA binder inactive and PRMT1 inh conf 61.1.
Screening C=CCOC(=O)C1=C(C)NC(SCC(=O)N(CC)CC)=C(C#N)C1c1ccccc1 (stereo not drawn) returned SIAE primary inactive, PRMT1 inh inactive, HTRA1 inhibitor inactive, ABHD4 inh inactive and rCAG RNA binder inactive.
For CCN1CCN(C(c2cc3cccc(C)c3[nH]c2=O)c2nnnn2Cc2ccccc2)CC1 (stereo not drawn) the results were SIAE primary inactive, PRMT1 inh inactive, HTRA1 inhibitor inactive, ABHD4 inh inactive and rCAG RNA binder inactive.
`Cc1ccnc(NC(c2ccccc2)c2ccc3cccnc3c2O)c1` (stereo not drawn) gave SIAE primary inactive, PRMT1 inh inactive, HTRA1 inhibitor inactive, ABHD4 inh inactive and rCAG RNA binder inactive.
For Cn1c(COc2ccc(Br)cc2)nnc1SC1CCc2ccccc2C1=O (stereo not drawn) the results were SIAE primary inactive, PRMT1 inh 53, HTRA1 inhibitor inactive, ABHD4 inh inactive, rCAG RNA binder inactive and PRMT1 inh conf inactive.
Screening O=C1CS/C(=C\S(=O)(=O)c2ccc(Cl)cc2)N1 returned SIAE primary inactive, PRMT1 inh 32, HTRA1 inhibitor inactive, ABHD4 inh inactive, rCAG RNA binder inactive and PRMT1 inh conf 22.
COc1ccccc1CN(Cc1cc2c(C)ccc(C)c2[nH]c1=O)Cc1nnnn1Cc1ccco1 was read as SIAE primary inactive, PRMT1 inh 36.6, HTRA1 inhibitor inactive, ABHD4 inh inactive, rCAG RNA binder inactive and PRMT1 inh conf inactive.
Screening O=C1/C(=C/c2ccccn2)SC(=S)N1Nc1ncc(C(F)(F)F)cc1Cl returned SIAE primary inactive, PRMT1 inh 34.1, HTRA1 inhibitor inactive, ABHD4 inh inactive, rCAG RNA binder inactive and PRMT1 inh conf inactive.
For CCN(CC)c1ccc(/C=C2/SC(=O)N(C(C)C)C2=O)o1 the results were SIAE primary inactive, PRMT1 inh 27.0, HTRA1 inhibitor inactive, ABHD4 inh inactive, rCAG RNA binder inactive and PRMT1 inh conf inactive.
For CC(=O)NS(=O)(=O)c1ccc(NC(=O)/C=C/c2ccco2)cc1 the results were SIAE primary inactive, PRMT1 inh 37.2, HTRA1 inhibitor inactive, ABHD4 inh inactive, rCAG RNA binder inactive and PRMT1 inh conf 24.1.
CC(C)c1ccc(NC(=O)O[C@@H]2CC[C@@]34CCCN3C(=O)CCC[C@H]4C2)cc1 was read as SIAE primary inactive, PRMT1 inh inactive and ABHD4 inh inactive.
`Cn1c(SCc2nnc(-c3ccccc3Br)o2)nc2sc3c(c2c1=O)CCC3` gave SIAE primary inactive, PRMT1 inh 29, HTRA1 inhibitor inactive, ABHD4 inh inactive, rCAG RNA binder inactive and PRMT1 inh conf inactive.
For CCc1ccc(S(=O)(=O)/N=C2/C=C(Sc3ncn[nH]3)C(=O)c3ccccc32)cc1 the results were HTRA1 inhibitor inactive.
For CCCN1CNC(=S)N(CC2CCCO2)C1 (stereo not drawn) the results were SIAE primary inactive, PRMT1 inh 67, HTRA1 inhibitor inactive, ABHD4 inh inactive, rCAG RNA binder inactive and PRMT1 inh conf inactive.
`O=C(N/N=C\c1ccc([N+](=O)[O-])o1)c1cncc(Br)c1` gave SIAE primary inactive, PRMT1 inh 34.2, HTRA1 inhibitor inactive, ABHD4 inh inactive, rCAG RNA binder inactive and PRMT1 inh conf inactive.
`CSc1ccc(NC(=O)CSc2nc3[nH]c(=O)cc(O)c3s2)cc1` gave SIAE primary inactive, PRMT1 inh 48.1, HTRA1 inhibitor inactive, ABHD4 inh inactive, rCAG RNA binder 56.1 and PRMT1 inh conf inactive.
`COc1ccc(N=Nc2cc(-c3ccccc3)ccc2O)cc1` gave SIAE primary inactive, PRMT1 inh inactive, HTRA1 inhibitor inactive, ABHD4 inh inactive and rCAG RNA binder inactive.
